Results published in ChEMBL document CHEMBL2321816, “Synthesis and antitumor evaluation of arctigenin derivatives based on antiausterity strategy” (Eur J Med Chem, 2013).
Calls of active or inactive are those of the source. The rule behind the calls is not given here.

What was measured:
PANC-1 = assay: Cytotoxicity against human PANC1 cells assessed as cell viability after 3 hrs by WST-8 cells; format: functional
Outline: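 PANC-1 cells, 2 × 10⁴/well, grown 24 h in DMEM at 37 °C in 5% CO₂. Cells were PBS-washed and then exposed 24 h to serial dilutions in nutrient-deprived medium or in normal DMEM. After a PBS wash, WST-8 in DMEM was added for 3 h and A450 was read. Viability was taken against blank and control from the mean of three wells. PC50 is the concentration killing 50% of cells preferentially in NDM.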

Mus musculus [1] = species: Mus musculus; assay: Toxicity in human Capan1 cells injected BALB/cAJcl-nu-nu mouse assessed as behavior at 50 ug for 6 days in a week upto 28th days treatment started on 15th day tumor injection; format: organism-based; conditions: capan-1, 144 h
Outline: (§1)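 Female BALB/cAJcl-nu/nu mice, five weeks old, injected s.c. on the right back with 5 × 10⁶ CAPAN-1 cells in DMEM. At two weeks, mice with tumors around 5 mm were randomized to treatment or vehicle groups. Drug was given from a DMSO stock (10 mg/mL) diluted in saline, 0.2 mL i.p., 6 days/week for 4 weeks. Body weight and tumor size were taken weekly. Tumors were weighed wet at the end.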

Mus musculus [2] = species: Mus musculus; assay: Toxicity in human Capan1 cells injected BALB/cAJcl-nu-nu mouse assessed as body weight at 50 ug for 6 days in a week upto 28th days treatment started on 15th day tumor injection; format: organism-based; conditions: capan-1, 144 h; outline: as §1
CAPAN-1 = assay: Antitumor activity against human Capan1 cells injected into BALB/cAJcl-nu-nu mouse assessed as reduction in tumor weight at 50 ug for 6 days in a week upto 28th days treatment started on 15th day tumor injection; format: functional; outline: as §1

Row | Compound | PC50 (PANC-1) [µM] | also measured
1 | CCCOc1cc(C[C@H]2C(=O)OC[C@@H]2Cc2ccc(OC)c(OC)c2)ccc1O | 3.74 | 
2 | CCCOc1cc(C[C@H]2C(=O)OC[C@@H]2Cc2ccc(OCC)c(OCCC)c2)ccc1O | 28.6 | 
3 | CCCOc1cc(C[C@H]2C(=O)OC[C@@H]2Cc2ccc(OC)c(OCC)c2)ccc1O | 3.54 | 
4 | COc1cc(C[C@H]2C(=O)OC[C@@H]2Cc2ccc(OC)c(OC)c2)ccc1O [ARCTIGENIN] | 0.8 | Activity (Mus musculus [1]): Non-toxic; Activity (Mus musculus [2]): Non-toxic; inhibition (CAPAN-1): Active
5 | COc1ccc(C[C@H]2COC(=O)[C@@H]2Cc2ccc(O)c(OC(C)C)c2)cc1OC | 4.16 | 
6 | CCOc1cc(C[C@H]2C(=O)OC[C@@H]2Cc2ccc(OCC)c(OCC)c2)ccc1O | 0.78 | Activity (Mus musculus [1]): Non-toxic; Activity (Mus musculus [2]): Non-toxic; inhibition (CAPAN-1): Active
7 | CCOc1ccc(C[C@H]2COC(=O)[C@@H]2Cc2ccc(O)c(OC)c2)cc1OCC | 4.85 | 
8 | CCOc1cc(C[C@H]2C(=O)OC[C@@H]2Cc2ccc(OC)c(OCC)c2)ccc1O | 0.66 | 
9 | COc1ccc(C[C@H]2COC(=O)[C@@H]2Cc2ccc(O)c(OCCO)c2)cc1OC | 7.7 | 
10 | CCOc1cc(C[C@H]2COC(=O)[C@@H]2Cc2ccc(O)c(OC)c2)ccc1OC | 4.71 | 
11 | CCOc1cc(C[C@H]2C(=O)OC[C@@H]2Cc2ccc(OC)c(OC)c2)ccc1O | 3.74 | 
12 | CCCCOc1cc(C[C@H]2C(=O)OC[C@@H]2Cc2ccc(OC)c(OC)c2)ccc1O | 7.14 | 
13 | CCCOc1cc(C[C@H]2C(=O)OC[C@@H]2Cc2ccc(OC)c(OCCC)c2)ccc1O | 13.6 | 
14 | CCCCCCOc1cc(C[C@H]2C(=O)OC[C@@H]2Cc2ccc(OC)c(OC)c2)ccc1O | 3.89 | 
15 | CCOc1ccc(C[C@H]2COC(=O)[C@@H]2Cc2ccc(O)c(OC)c2)cc1OC | 0.49 | 
16 | CCOc1cc(C[C@H]2C(=O)OC[C@@H]2Cc2ccc(OCC)c(OC)c2)ccc1O | 4.77 | 
